Most compounds without a hit are left out; they make up all but 1.7% or so of the library.
TPT1 inhibitor: C. albicans TPT1 enzyme inhibition; recombinant caTPT1, FP RNA substrate dephosphorylation; inhibition, % at 5 µM; 300,000 compounds, 0.81% hits; AID 1962;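 active = inhibition above the mean of all tested compounds plus 3 SD, set per screening campaign, cut at about 24% in these data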;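 also: plate controls were DMSO alone for no effect and ferristatin control at 100 nM for full effect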
IDE cell inh: inhibitors of human insulin-degrading enzyme in cells; P14735; HEK cells, FAbetaB cleavage, fluorescence polarization; inhibition, % at 5.59 µM; 320,000 compounds, 0.41% hits;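 active = percent inhibition above the average of all tested compounds plus 3 SD, set per screening campaign, cut at about 16% in these data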;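 also: IDE supplied by intact live HEK cells; FP after avidin binding of uncleaved biotin substrate so inhibition keeps polarization high; 0% = DMSO wells and 100% = 60 µM reference IDE inhibitor Ii1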
TbMetRS inhib: blocks T. brucei methionyl-tRNA synthetase activity. 360,000 compounds, 0.4% hits. inhibition, % at 11.9 µM. purified T. brucei MetRS, ATP depletion, Kinase-Glo luminescence;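 active = inhibition above a per-plate cutoff of the control wells' mean inhibition plus 3 SD, cut at about 5.5% in these data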;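 also: 0% = DMSO wells median and 100% = median of wells with control inhibitor compound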
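technique = Kinase-Glo luminescence, ATP depletion format | system = purified MetRS (methionyl-tRNA synthetase) enzyme from Trypanosoma brucei | timing = 15 min preincubation, 2 h reaction, all 25 °C | evaluation = percent inhibition versus plate control medians | dosing = single dose, 11.9 µM final nominal, 0.9% final DMSO | also added = substrates ATP, L-methionine and bulk Escherichia coli tRNA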
CSN deneddyl inh: CSN deneddylation inhibition | Q92905 | AID 651999 | Purified CSN, SCF-Nedd8-OG deneddylation, fluorescence polarization | 360,000 compounds, 0.38% hits | inhibition, % at 12.5 µM;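 active = pattern-corrected inhibition above about 35%, with an unprinted fluorescence ratio check between 0.5 and 1.5, limit read from the data, passing the limit was not always enough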;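 also: 0% = enzyme with substrate and 100% = substrate without enzyme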
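Assay system: purified human Csn5 enzyme expressed in HEK293T cells; Input: 0.24 nM Csn5 enzyme, final concentration; Reagent: 10 nM SCFSkp2-Nedd8OG; Compound dosing: 12.5 µM single point; Times: reaction 90 min, room temperature; Technique: fluorescence polarization readout.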
IDE act: activators of human insulin-degrading enzyme in cells; P14735; AID 493087; 340,000 compounds, 0.073% hits; HEK cells, FAbeta-B cleavage, fluorescence polarization; 0% vehicle, 100% cell-free pure enzyme wells; activation, % at 5.96 µM;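 active = activation above the mean of all tested compounds plus 3 SD, set per screening campaign, cut at about 17% in these data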
HNF4A DNA FP: change in binding of human HNF4 alpha to DNA; HNF4a-FITC DNA binding, fluorescence polarization, 1 h; P41235; 360,000 compounds, 0.3% hits; activity change, % at 10 µM; in the data active = activity change above about 30%, passing the limit was not always enough
Target sequence (P41235 whole entry, looked up): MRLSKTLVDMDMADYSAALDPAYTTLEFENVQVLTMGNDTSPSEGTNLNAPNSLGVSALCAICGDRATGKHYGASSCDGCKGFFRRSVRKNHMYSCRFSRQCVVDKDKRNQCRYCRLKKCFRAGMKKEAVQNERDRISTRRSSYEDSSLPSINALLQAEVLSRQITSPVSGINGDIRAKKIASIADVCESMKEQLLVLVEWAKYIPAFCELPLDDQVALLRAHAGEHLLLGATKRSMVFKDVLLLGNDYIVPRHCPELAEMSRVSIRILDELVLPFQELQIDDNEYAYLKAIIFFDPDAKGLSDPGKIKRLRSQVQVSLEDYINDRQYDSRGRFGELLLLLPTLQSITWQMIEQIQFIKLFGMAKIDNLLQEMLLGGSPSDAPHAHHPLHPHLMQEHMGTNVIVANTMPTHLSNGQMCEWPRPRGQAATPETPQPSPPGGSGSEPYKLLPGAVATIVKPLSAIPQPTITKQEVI
Tb MetRS conf: confirmation of Trypanosoma brucei MetRS inhibitors; inhibition, % at 11.9 µM; T. brucei MetRS enzyme, luminescence (ATP depletion); 1,400 compounds, 93% hits; shares compounds with TbMetRS inhib; in the data active = inhibition above about 7%
Jurkat tox: counter-screen for T. brucei MetRS inhibitors: Jurkat cell cytotoxicity. shares compounds with TbMetRS inhib. Jurkat cells viability, ATP luminescence. inhibition, % at 8.3 µM. 1,400 compounds, 12% hits; in the data active = inhibition above about 15%;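 also: 0% = vehicle and 100% = reference inhibitor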
TbMetRS FP orth: inhibits T. brucei methionyl tRNA synthetase in orthogonal FP test; 1,400 compounds, 44% hits; shares compounds with TbMetRS inhib; purified T. brucei MetRS, fluorescence polarization; inhibition, % at 11.9 µM; in the data active = inhibition above about 17%;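 also: 0% = vehicle wells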
CSN5 deneddyl: Csn5 (human) deneddylation inhibition, single-concentration validation; AID 720654; inhibition, % at 16.6 µM; Csn5 deneddylation of SCF-Nedd8OG, fluorescence polarization, 90 min; 540 compounds, 62% hits; shares compounds with CSN deneddyl inh; in the data active = inhibition above about 50%;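 also: 0% = DMSO with enzyme and 100% = no enzyme wells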
MMP-2 counter: blocks human MMP-2 in a CSN deneddylation counter-screen. 540 compounds, 33% hits. shares compounds with CSN deneddyl inh. inhibition, % at 16.6 µM. recombinant MMP-2, FRET substrate fluorescence, 60 min;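 active = corrected plate-normalized z-score of 5 or more, or -5 or less, or inhibition of 15% or more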;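 also: plate controls were DMSO wells with enzyme for no effect and buffer wells lacking MMP-2 for full effect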
Thrombin cntr: thrombin (bovine) inhibition, counter-screen for CSN hits. AID 720656. bovine thrombin cleavage of Ub4-pepOG, fluorescence polarization. shares compounds with CSN deneddyl inh. inhibition, % at 16.6 µM. 540 compounds, 49% hits;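 active = inhibition at or above a set limit, with a fluorescence interference ratio between 0.5 and a set maximum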
HNF4a DNA conf: change in binding of human HNF4 alpha to DNA, retest; 210 compounds, 99% hits; HNF4A-FITC DNA binding, fluorescence polarization, 1 h; shares compounds with HNF4A DNA FP; AID 1224897; activity change, % at 12.5 µM; call rule not given here
Active calls of the source: *; / = no result shown.

SMILES	TPT1 inhibitor	IDE cell inh	TbMetRS inhib	CSN deneddyl inh	IDE act	HNF4A DNA FP	CSN5 deneddyl	MMP-2 counter	Thrombin cntr	others
Cc1ccc(-n2cc(CNC(C)Cc3cnccn3)c(-c3cccc(C)c3)n2)cc1 (centres undefined)	1.6	7.0	-0.2	-0.6	1.7	-2.2	/	/	/
O=c1[nH]c(=O)n(Cc2ccco2)c(O)c1C=NCc1cccs1	2.6	-6.6	0.1	-6.5	4.8	-1.6	/	/	/
C=C1C(=O)O[C@@H]2C[C@@H](C)[C@@H]3C=CC(=O)[C@@]3(C)[C@@H](OC(=O)CC(=O)O[C@H]3[C@@H]4C(=C)C(=O)O[C@@H]4C[C@@H](C)[C@@H]4C=CC(=O)[C@]43C)[C@H]12	5.2	5.4	-0.2	56.7*	0.3	-25.5	/	0.9	21.2*
O=C1NC(=O)N(c2ccccc2)C(=O)/C1=C/C=C/c1ccco1	19.0	7.2	0.5	41.9*	-9.3	-1.1	58.0*	16.4*	13.6
CC/C(=N\N1CCCCCC1)c1c(O)n(-c2ccc(C)cc2)c(=O)[nH]c1=O	0.8	3.4	0.3	-2.8	3.5	5.3	/	/	/
NC(=O)c1ccc(N=Cc2c(O)n(Cc3ccco3)c(=O)[nH]c2=O)cc1	15.6	2.7	-0.3	45.1*	-0.5	-25.9	38.7	54.7*	1.4
Cn1cc(/C=C2\C(=O)NC(=O)N(c3ccccc3)C2=O)c2ccccc21	0.2	-0.8	-0.7	-2.9	-1.6	154.0	/	/	/
CC(C)OC1CCCC(O)C1CC(=O)O (centres undefined)	-4.2	11.8	-0.4	-2.4	7.4	0.4	/	/	/
CN(C)c1ccc(/C=C/C=C2/C(=O)NC(=O)N(c3ccccc3)C2=O)cc1	/	/	-0.8	38.4*	-6.0	10.8	72.0*	-12.9	11.8
C[C@@H]1C(=O)O[C@@H]2[C@H](O)C34[C@@H]5OC(=O)C3(O[C@H]3OC(=O)[C@H](O)C34[C@H](C(C)(C)C)[C@H]5O)[C@@]12O (some centres undefined)	1.7	2.3	-0.6	-2.6	2.0	5.6	/	/	/
CCOC(=O)c1c(NS(=O)(=O)c2ccccc2)n(CCCOC)c2nc3ccccc3nc12	-2.0	-1.4	13.6*	48.5*	0.8	0.8	95.2*	-2.7	-0.8	Tb MetRS conf=5.4;Jurkat tox=9.5;TbMetRS FP orth=3.2
CCOc1ccccc1-n1c(O)c(C=NCCCN(CC)CC)c(=O)[nH]c1=O	0.3	3.7	0.0	3.9	7.8	2.0	/	/	/
COc1cc(NC(=O)CN2C3CCC2CC(O)(c2cccnc2)C3)cc(OC)c1 (centres undefined)	2.8	1.1	-0.4	-2.5	-0.4	1.9	/	/	/
C[C@H]1CC[C@@H]2[C@@H](C)[C@H]3[C@H](C[C@H]4[C@@H]5CC=C6C[C@@H](O[C@@H]7O[C@H](CO)[C@H](O)[C@H](O[C@@H]8O[C@H](CO)[C@@H](O)[C@H](O)[C@H]8O)[C@H]7O[C@@H]7O[C@@H](C)[C@H](O)[C@@H](O)[C@H]7O)CC[C@]6(C)[C@H]5CC[C@]34C)N2C1	28.1*	-20.1	-0.6	15.9	6.9	43.9*	/	/	/	HNF4a DNA conf=40.3*
CCCCn1c(O)c(/C=C/C=Nc2ccccc2)c(=O)[nH]c1=O	141.0*	7.0	-0.2	46.7*	-8.2	55.1*	49.5	-11.2	37.0*
O=C1C(=O)c2ccccc2-c2ccccc21	-0.2	1.4	38.2*	58.6*	-3.4	3.0	0.2	-1.6	-38.7
O=C1C(=O)c2cccc3cccc1c23	-1.8	12.3	0.1	-3.6	-6.1	0.7	/	/	/
CN1C(=O)/C(=C/C=C/c2ccco2)C(=O)NC1=S	22.6	1.0	-0.5	65.2*	-5.6	4.1	29.2	19.8*	50.1*

Assay outcomes deposited in PubChem by several laboratories.
